Measurements from different studies.
Each line is one published result; the experiments were not run side by side.
Target: Homeodomain-interacting protein kinase 1 (HIPK1, Homo sapiens, UniProt Q86Z02)

COc1ncccc1-c1cnn2ccc(N3CCN(C(=O)OC(C)C)CC3)nc12
remaining binding (binding, competition with immobilised ligand; 1 µM): 92%

O=c1[nH]c2ccccc2n1C1CCN(Cc2ccc(-c3[nH]c4cc5ncnc5cc4nc3-c3ccccc3)cc2)CC1
remaining signal (cell-free assay; 0.5 µM): 106%

Cn1cc(-c2cc(F)cc(N3CCn4c(cc5c4CCCC5)C3=O)c2CO)cc(Nc2ccc(N3CCN(C4COC4)CC3)cn2)c1=O
inhibition (enzyme activity, inhibitor; 0.1 µM): 5%

CC(C)(C)c1cc(C=C(C#N)C#N)cc(Br)c1O
remaining activity (enzyme activity, inhibitor; 0.5 µM): 104%

Cc1nn(C)cc1-c1nc2c(N3CCN(Cc4ccc(Cl)cc4)CC3)c(Cl)cnc2[nH]1
remaining binding (binding, competition with immobilised ligand; 1 µM): 66%

Cn1cc(-c2cccc(N3CCc4c(sc5c4CC(C)(C)C5)C3=O)c2CO)cc(Nc2ccncn2)c1=O
inhibition (enzyme activity, inhibitor; 1 µM): -2%

Nc1ncc(-c2nc(N3CCOCC3)nc(N3CCOCC3)n2)c(C(F)F)n1
remaining binding (binding, competition with immobilised ligand; 10 µM): 69%

Cn1cncc1[C@@](O)(COc1ccc(C#N)cc1-c1ccc(OC(F)(F)F)cc1)c1ccc(C#N)cc1
remaining binding (cell-free assay, competition with immobilised ligand; 1 µM): 79%
